In PMC5388420 (Nucleic Acids Research, 2016):
Positions count from the first letter of the chain named. Names may count otherwise. Where two headings read alike, the source gives them in different places.

B1: WT RIG-I: Wild-type human RIG-I (hRIG-I), innate immune receptor and RNA-stimulated ATPase, recombinant or expressed from pUNO-hRIG-I (protein, UniProt O95786 1-925, looked up)
Antiviral innate immune …: MTTEQRRSLQAFQDYIRKTLDPTYILSYMAPWFREEEVQYIQAEKNNKGPMEAATLFLKFLLELQEEGWFRGFLDALDHAGYSGLYEAIESWDFKKIEKLEEYRLLLKRLQPEFKTRIIPTDIISDLSECLINQECEEILQICSTKGMMAGAEKLVECLLRSDKENWPKTLKLALEKERNKFSELWIVEKGIKDVETEDLEDKMETSDIQIFYQEDPECQNLSENSCPPSEVSDTNLYSPFKPRNYQLELALPAMKGKNTIICAPTGCGKTFVSLLICEHHLKKFPQGQKGKVVFFANQIPVYEQQKSVFSKYFERHGYRVTGISGATAENVPVEQIVENNDIIILTPQILVNNLKKGTIPSLSIFTLMIFDECHNTSKQHPYNMIMFNYLDQKLGGSSGPLPQVIGLTASVGVGDAKNTDEALDYICKLCASLDASVIATVKHNLEELEQVVYKPQKFFRKVESRISDKFKYIIAQLMRDTESLAKRICKDLENLSQIQNREFGTQKYEQWIVTVQKACMVFQMPDKDEESRICKALFLYTSHLRKYNDALIISEHARMKDALDYLKDFFSNVRAAGFDEIEQDLTQRFEEKLQELESVSRDPSNENPKLEDLCFILQEEYHLNPETITILFVKTRALVDALKNWIEGNPKLSFLKPGILTGRGKTNQNTGMTLPAQKCILDAFKASGDHNILIATSVADEGIDIAQCNLVILYEYVGNVIKMIQTRGRGRARGSKCFLLTSNAGVIEKEQINMYKEKMMNDSILRLQTWDEAVFREKILHIQTHEKFIRDSQEKPKPVPDKENKKLLCRKCKALACYTADVRVIEECHYTVLGDAFKECFVSRPHPKPKQFSSFEKRAKIFCARQNCSHDWGIHVKYKTFEIPVIKIESFVVEDIATGVQTLYSKWKDFHFEKIPFDPAEMSK
B2: S411L: RIG-I Motif III variant, serine 411 mutated to leucine, annotated in tumor samples (protein, UniProt O95786 1-925, looked up, variant S411L)
Antiviral innate immune …: B1 Antiviral innate immune … with S411L
B3: S411A: RIG-I variant with mutation S411A within conserved helicase Motif III; constitutively signaling (protein, UniProt O95786 1-925, looked up, variant S411A)
Antiviral innate immune …: B1 Antiviral innate immune … with S411A

Columns and labels:
[1] = MANT-ATP binding by stopped flow fluorescence spectroscopy; conditions: for Kd: read-out: MANT-ATP binding Kd (calc., koff/kon)
5΄ppp10L hairpin RNA [2] = conditions: presence of either ATPγS or ADP; ref [22]; cited from earlier work
5΄ppp10L RNA hairpin = assay: NADH coupled ATPase activity assay; format: biochemical; conditions: for K M,RNA / k cat: steady state ATPase activity; for K M,RNA: 5΄ppp10L
How it was run: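 Coupled NADH assay: 10 nM RIG-I in 25 mM MOPS pH 7.4, 150 mM NaCl, 5 mM DTT with 1 mM NADH, 100 U/ml lactate dehydrogenase, 500 U/ml pyruvate kinase and 2.5 mM PEP. The hairpin was added as a 12-point series (~0.5–500 nM, diluted in MES pH 6.0/EDTA) and incubated ≥2 h at RT. Reactions were started with 5 mM ATP/5 mM MgCl2, and NADH absorbance loss was followed for 10 min. Mean velocities were plotted against RNA concentration.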

[3] = system: IFN-β/FireflyLuc reporter in HEK 293T cells; assay: IFN-β induction dual luciferase assay; format: cell-based; conditions: for Maximum IFN-β Production, 5΄OH10L: HEK 293T cells challenged with 5΄OH10L; for Maximum IFN-β Production, 5΄ppp10L: HEK 293T cells challenged with 5΄ppp10L; for Maximum IFN-β Production, PIC: HEK 293T cells challenged with poly(I:C); for Maximum IFN-β Production, Mock: HEK 293T cells, mock challenge (no exogenous RNA)
[4] = target: FAM-labeled 10 base pair RNA hairpin (OH10L); assay: Equilibrium fluorescent RNA binding assay; conditions: read-out: Equilibrium RNA binding Kd, OH10L
How it was run: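 Recombinant hRIG-I was expressed from pET-SUMO in E. coli Rosetta II (DE3) and purified by nickel, heparin and Superdex 200 chromatography. 6-FAM was attached via the amino-modified UUCG tetraloop, with 2 nM hairpin final. Buffer: 25 mM MOPS pH 7.4, 150 mM NaCl, 5 mM DTT, 0.01% Triton X-100. Protein was titrated over 12 points (1.5–1500 nM) and equilibrated 2 h at RT. Polarization was read at ex 485/em 528 (G = 0.87), 2 wells × 3 reads, and fit one-site total binding. Three experiments gave mean and SD.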

5΄ppp10L hairpin RNA [5] = assay: RNA dissociation rate constant measurements; format: binding
How it was run: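 RIG-I was pre-incubated equimolar with Cy3-labeled hairpin for 2–6 h at RT, then rapidly mixed with 100-fold excess unlabeled hairpin trap (2000 points). Nucleotide (3 mM ATPγS or ADP) plus MgCl2 was included with the trap. Excitation was 515 nm with emission ≥570 nm. 4–6 averaged traces were fit double-exponential for amplitudes and k1/k2.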

[6] = from 5΄ppp10L, nucleotide: ATPγS (3 mM)
[7] = from 5΄ppp10L, nucleotide: None
[8] = from 5΄ppp10L, nucleotide: ADP (3 mM)

Kd ([1]; protein bound to OH10L)	Kd [4]	Kd ([1]; protein bound to 5΄ppp10L)	Molecule	K M,RNA (5΄ppp10L RNA hairpin)	k cat (5΄ppp10L RNA hairpin; stimulated by 5΄ppp10L)	Maximum IFN-β Production, 5΄OH10L [3]	Maximum IFN-β Production, 5΄ppp10L [3]	Maximum IFN-β Production, PIC [3]	Maximum IFN-β Production, Mock [3]	Amplitude of k 1 (5΄ppp10L hairpin RNA [5]; [6])	Amplitude of k 2 (5΄ppp10L hairpin RNA [5]; [6])	k 1 (RNA dissociation rate constant) (5΄ppp10L hairpin RNA [5]; [6])	k 2 (RNA dissociation rate constant) (5΄ppp10L hairpin RNA [5]; [6])	Amplitude of k 1 (5΄ppp10L hairpin RNA [5]; [7])	Amplitude of k 2 (5΄ppp10L hairpin RNA [5]; [7])	k 1 (RNA dissociation rate constant) (5΄ppp10L hairpin RNA [5]; [7])	k 2 (RNA dissociation rate constant) (5΄ppp10L hairpin RNA [5]; [7])	further results
136 ± 6 µM	0.017 ± 0.001 µM		B1	10.0 ± 1.0 nM	18.2 ± 0.3 ATP/RIG-I•s	3.8 ± 0.3 Firefly Luc/Renilla Luc	20.1 ± 1.7 Firefly Luc/Renilla Luc	59.2 ± 15 Firefly Luc/Renilla Luc	0.99 ± 0.4 Firefly Luc/Renilla Luc									increase in the rate of dissociation from 5΄ppp10L (5΄ppp10L hairpin RNA [2]): 5 fold; kcat (RNA-stimulated ATPase activity) (5΄ppp10L RNA hairpin; stimulated by 5΄ppp10L): 18.2 s⁻¹
	0.041 ± 0.0018 µM	110 ± 8 µM	B2	Inactive	Inactive		7.8 ± 1.5 Firefly Luc/Renilla Luc	1.8 ± 0.4 Firefly Luc/Renilla Luc	0.2 ± 0.01 Firefly Luc/Renilla Luc	81%	19%	210 ± 1 × 10^−3 s^−1	10 ± 0.1 × 10^−3 s^−1	52%	48%	27 ± 0.2 × 10^−3 s^−1	2 ± 0.04 × 10^−3 s^−1	stimulation of koff^RNA by ATPγS (5΄ppp10L hairpin RNA [5]; from 5΄ppp10L): 7.8 fold; loss in IFN-β activation relative to WT ([3]; HEK 293T cells challenged by 5΄ppp10L): 3 fold; loss in IFN-β activation relative to WT ([3]; HEK 293T cells challenged by poly I:C): 31 fold
75 ± 5 µM	0.023 ± 0.0018 µM	82 ± 6 µM	B3	5.0 ± 1 nM	5.1 ± 0.4 ATP/RIG-I•s	19.5 ± 3.8 Firefly Luc/Renilla Luc	56.6 ± 10.8 Firefly Luc/Renilla Luc	209.8 ± 17 Firefly Luc/Renilla Luc	3.5 ± 0.5 Firefly Luc/Renilla Luc	42%	58%	68 ± 0.9 × 10^−3 s^−1	2 ± 0.04 × 10^−3 s^−1	52%	48%	45 ± 0.2 × 10^−3 s^−1	4 ± 0.1 × 10^−3 s^−1	greater affinity for MANT-ATP relative to WT ([1]; protein bound to OH10L): 2 fold; Amplitude of k 1 (5΄ppp10L hairpin RNA [5]; [8]): 62%; Amplitude of k 2 (5΄ppp10L hairpin RNA [5]; [8]): 38%; k 1 (RNA dissociation rate constant) (5΄ppp10L hairpin RNA [5]; [8]): 70 ± 0.9 × 10^−3 s^−1; k 2 (RNA dissociation rate constant) (5΄ppp10L hairpin RNA [5]; [8]): 6 ± 0.1 × 10^−3 s^−1; effect of nucleotide on the rate of dissociation from 5΄ppp10L (5΄ppp10L hairpin RNA [5]; saturating nucleotide (ATPγS, ADP)): did not significantly change
